Assay results taken from ChEMBL document CHEMBL1629554, “Activity of the small modified amino acid alpha-hydroxy glycineamide on in vitro and in vivo human immunodeficiency virus type 1 capsid assembly and infectivity” (Antimicrob Agents Chemother, 2008).
pEC50: −log10 of the molar value. Calls of active or inactive are those of the source. The rule behind the calls is not given here.

Key:
[1] = tested on: Vesicular stomatitis virus; test: Antiviral activity against Vesicular stomatitis virus infected in human HeLa cells; format: functional, organism-based
[2] = tested on: Human immunodeficiency virus 1; test: Antiviral activity against reverse transcriptase and protease inhibitor-resistant HIV-1 isolate HI98-96 harboring reverse transcriptase D67N, T69N, K70R, A98G, M184V, T215F, K219Q and protease L63P, G73T, D60E, L90M mutant gene infected in human PBMC; format: functional, organism-based; conditions: Human immunodeficiency virus 1, isolate HI98-96
In short: (§1)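 Clinical isolate stocks were grown in PBMC and titred by 10-fold serial dilution (TCID50). PBMC (600,000 cells/ml) were infected at 100 TCID50 and cultured with 1, 4, 16, 64 or 256 μM α-HGA, in duplicate, with untreated infected controls. Medium was changed on days 5–7. Supernatant p24 was measured by sandwich ELISA against a recombinant p24 standard up to day 14, and EC50 was derived.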

L1210 = test: Cytotoxic activity against mouse L1210 cells at 1000 uM after 14 days by trypan blue assay; format: cell-based; conditions: l1210, 336 h
In short: (§2)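 PBMC (600,000 cells/ml) or cell lines (200,000 cells/ml) cultured 14 days with 25, 100, 250, 500 or 1,000 μM compound; viable and dead cells counted in a counting chamber after 0.4% trypan blue staining.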

[3] = tested on: Human immunodeficiency virus 1; test: Antiviral activity against reverse transcriptase and protease inhibitor-resistant HIV-1 isolate HI94-18 harboring reverse transcriptase M230S mutant gene infected in human PBMC; format: functional, organism-based; conditions: Human immunodeficiency virus 1, isolate HI94-18; in short: as §1
[4] = tested on: Human immunodeficiency virus 1; test: Antiviral activity against HIV-1 SF-2 infected in human PBMC; format: functional, organism-based; conditions: Human immunodeficiency virus 1, SF-2
[5] = tested on: Human immunodeficiency virus 1; test: Antiviral activity against HIV-1 SF-2 infected in human H9 cells assessed as appearance of partially empty core viral particles at 10 uM by TEM assay (reference value: 13%); format: functional
[6] = tested on: Human immunodeficiency virus 1; test: Antiviral activity against reverse transcriptase and protease inhibitor-resistant HIV-1 isolate HI99-58 harboring reverse transcriptase D67N, K70R, A98S, Y181C, K219Q and protease M36I, L63P, I93L mutant gene infected in human PBMC; format: functional, organism-based; conditions: Human immunodeficiency virus 1, isolate HI99-58; in short: as §1
[7] = tested on: Human immunodeficiency virus 1; test: Antiviral activity against HIV-1 SF-2 infected in human H9 cells assessed as appearance of parallel slice of dense core viral particles at 10 uM by TEM assay (reference value: 41%); format: functional
CCRF-CEM = test: Cytotoxic activity against human CEM cells at 1000 uM after 14 days by trypan blue assay; format: cell-based; conditions: 336 h; in short: as §2
[8] = tested on: Human immunodeficiency virus 1; test: Antiviral activity against HIV-1 assessed as inhibition of viral p24 tubular protein assembly at 100 uM by TEM assay; format: functional, organism-based
[9] = tested on: Human immunodeficiency virus 1; test: Antiviral activity against HIV-1 SF-2 infected in human H9 cells assessed as appearance of irregular core viral particles at 10 uM by TEM assay (reference value: 1%); format: functional
[10] = tested on: Human immunodeficiency virus 1; test: Antiviral activity against HIV-1 SF-2 infected in human H9 cells assessed as appearance of two separate core structured viral particles at 10 uM by TEM assay (reference value: 0%); format: functional
[11] = tested on: Human immunodeficiency virus 1; test: Antiviral activity against reverse transcriptase and protease inhibitor-resistant HIV-1 isolate HI98-82 harboring reverse transcriptase M184V and protease L10I, I47M, L63P, I93L mutant gene infected in human PBMC; format: functional, organism-based; conditions: Human immunodeficiency virus 1, isolate HI98-82; in short: as §1
[12] = tested on: Human immunodeficiency virus 1; test: Antiviral activity against reverse transcriptase and protease inhibitor-resistant HIV-1 isolate HI97-59 harboring reverse transcriptase M184V, L210W, T215Y and protease L10I, L63T mutant gene infected in human PBMC; format: functional, organism-based; conditions: Human immunodeficiency virus 1, isolate HI97-59; in short: as §1
PBMC [13] = test: Effect on PHA-induced human PBMC cell proliferation at 2000 uM by beta scintillation counting; format: functional, cell-based
In short: (§3)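 PBMC (600,000 cells/ml) cultured 96 h in RPMI/10% FCS with PHA (2.5 μg/ml) and compound at 10–2,000 μM; [³H]thymidine (1 μCi/100,000 cells) added 8 h before end. Lysed cells harvested on nitrocellulose filters, cpm by β-scintillation counting. Untreated cells and cyclosporine (1 μg/ml) as controls.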

[14] = tested on: Human immunodeficiency virus 1; test: Antiviral activity against reverse transcriptase and protease inhibitor-resistant HIV-1 isolate HI96-90 harboring reverse transcriptase M41L, E44A, V118L, M184V, L210W, T215Y and protease L10I, L63P mutant gene infected in human PBMC; format: functional, organism-based; conditions: Human immunodeficiency virus 1, isolate HI96-90; in short: as §1
HeLa = test: Cytotoxic activity against human HeLa cells at 1000 uM after 14 days by trypan blue assay; format: cell-based; conditions: 336 h; in short: as §2
[15] = tested on: Human immunodeficiency virus 1; test: Antiviral activity against reverse transcriptase and protease inhibitor-resistant HIV-1 isolate HI93-124 harboring reverse transcriptase N67D, T69D, K70R, T215F, K219Q and protease […] mutant gene infected in human PBMC; format: functional, organism-based; conditions: Human immunodeficiency virus 1, isolate HI93-124; in short: as §1
[16] = tested on: Human immunodeficiency virus 1; test: Antiviral activity against reverse transcriptase and protease inhibitor-resistant HIV-1 isolate HI90-317 harboring reverse transcriptase M41L, T215Y and protease M36I, […], A71T, I93L mutant gene infected in human PBMC; format: functional, organism-based; conditions: Human immunodeficiency virus 1, isolate HI90-317; in short: as §1
[17] = tested on: Human immunodeficiency virus 1; test: Antiviral activity against HIV-1 SF-2 infected in human H9 cells assessed as appearance of empty core viral particles at 10 uM by TEM assay (reference value: 0%); format: functional
H9 = test: Cytotoxic activity against human H9 cells at 1000 uM after 14 days by trypan blue assay; format: cell-based; conditions: h9, 336 h; in short: as §2
[18] = tested on: Human immunodeficiency virus 1; test: Antiviral activity against HIV-1 assessed as inhibition of viral p24 tubular protein assembly at 100 uM by spectrophotometry; format: functional, organism-based
Human alphaherpesvirus 2 = test: Antiviral activity against Herpes simplex virus type 2 infected in HEL cells; format: functional, organism-based; conditions: Human alphaherpesvirus 2, HEL
In short: (§4)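 Cell cultures grown to confluence in microtiter wells, inoculated with 100 TCID50 of virus; after 1 h adsorption, residual virus removed, then incubated with fivefold dilutions of test compound. Viral cytopathicity scored once complete in untreated infected control cultures.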

Human respirovirus 3 = test: Antiviral activity against Parainfluenza virus 3 infected in african green monkey Vero cells; format: functional, organism-based; conditions: Human respirovirus 3, Vero; in short: as §4
[19] = tested on: Human immunodeficiency virus 1; test: Antiviral activity against reverse transcriptase and protease inhibitor-resistant HIV-1 isolate HI96-88 harboring reverse transcriptase M41L, E44A, D67N, T69D, L210W, T215Y and protease L63P mutant gene infected in human PBMC; format: functional, organism-based; conditions: Human immunodeficiency virus 1, isolate HI96-88; in short: as §1
FM3A = test: Cytotoxic activity against mouse FM3A cells at 1000 uM after 14 days by trypan blue assay; format: cell-based; conditions: 336 h; in short: as §2
[20] = tested on: Human immunodeficiency virus 1; test: Antiviral activity against HIV-1 assessed as inhibition of viral p24 tubular protein assembly by spectrophotometry; format: functional, organism-based
[21] = tested on: Human immunodeficiency virus 1; test: Antiviral activity against HIV-1 3B infected in human PBMC; format: functional, organism-based; conditions: Human immunodeficiency virus 1, 3B
PBMC [22] = test: Cytotoxic activity against human PBMC at 1000 uM after 14 days by trypan blue assay; format: cell-based; conditions: 336 h; in short: as §2
Vaccinia virus = test: Antiviral activity against Vaccinia virus infected in HEL cells; format: functional, organism-based; conditions: Orthopoxvirus vaccinia
[23] = tested on: Human immunodeficiency virus 1; test: Antiviral activity against reverse transcriptase and protease inhibitor-resistant HIV-1 isolate HI90-79 harboring reverse transcriptase M230V and protease M36I, […], A71T, I93L mutant gene infected in human PBMC; format: functional, organism-based; conditions: Human immunodeficiency virus 1, isolate HI90-79; in short: as §1
[24] = tested on: Human immunodeficiency virus 1; test: Antiviral activity against reverse transcriptase and protease inhibitor-resistant HIV-1 isolate HI98-100 harboring reverse transcriptase M41L, A98G, M184V, L210W, T215Y and protease L10F,K20R, M36I, M46I, L63P, V82A mutant gene infected in human PBMC; format: functional, organism-based; conditions: Human immunodeficiency virus 1, isolate HI98-100; in short: as §1
[25] = tested on: Human immunodeficiency virus 1; test: Antiviral activity against HIV-1 assessed as inhibition of viral p24 tubular protein assembly at 50 uM by TEM assay; format: functional, organism-based
[26] = tested on: Human immunodeficiency virus 1; test: Antiviral activity against HIV-1 SF-2 infected in human H9 cells assessed as appearance of immature viral core morphology at 10 uM by TEM (reference value: 9%); format: functional
[27] = tested on: Human immunodeficiency virus 1; test: Antiviral activity against reverse transcriptase and protease inhibitor-resistant HIV-1 isolate HI93-49 harboring reverse transcriptase L74V, V106I and protease […] mutant gene infected in human PBMC; format: functional, organism-based; conditions: Human immunodeficiency virus 1, isolate HI93-49; in short: as §1
[28] = tested on: Human immunodeficiency virus 1; test: Antiviral activity against HIV-1 SF-2 infected in human H9 cells assessed as appearance of distorted core structured viral particles by TEM assay; format: functional
[29] = tested on: Human immunodeficiency virus 1; test: Antiviral activity against reverse transcriptase and protease inhibitor-resistant HIV-1 isolate HI95-10 harboring reverse transcriptase V179I and protease M36I, L63P mutant gene infected in human PBMC; format: functional, organism-based; conditions: Human immunodeficiency virus 1, isolate HI95-10; in short: as §1
[30] = tested on: Human immunodeficiency virus 1; test: Antiviral activity against reverse transcriptase and protease inhibitor-resistant HIV-1 isolate HI98-80 harboring reverse transcriptase M41L, D67N, M184V, T215F, K219Q and protease M36I mutant gene infected in human PBMC; format: functional, organism-based; conditions: Human immunodeficiency virus 1, isolate HI98-80; in short: as §1
[31] = Cytotoxic activity against human Molt4/C8 cells at 1000 uM after 14 days by trypan blue assay; format: cell-based; conditions: molt-4, 336 h; in short: as §2
[32] = tested on: Human immunodeficiency virus 1; test: Antiviral activity against HIV-1 SF-2 infected in human H9 cells assessed as appearance of tangential slice of dense core viral particles at 10 uM by TEM assay (reference value: 29%); format: functional
[33] = tested on: Human immunodeficiency virus 1; test: Antiviral activity against HIV-1 pNL4-3 infected in human PBMC; format: functional, organism-based; conditions: Human immunodeficiency virus 1, pNL4-3
[34] = tested on: Human immunodeficiency virus 1; test: Antiviral activity against HIV-1 infected in human HeLa cells assessed as inhibition of viral p24 tubular assembly at 100 uM by TEM assay; format: functional, organism-based
In short: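 HeLa-tat cells (10⁵) seeded 1 day before, transfected (FuGENE6) with pC37M plasmid expressing p17-p24 fusion, 100 μM compound in culture medium. At 48–72 h posttransfection fixed in fresh 2.5% glutaraldehyde and intracellular tubular structures examined by TEM.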

PBMC [35] = test: Effect on PHA-induced human PBMC cell proliferation up to 400 uM by beta scintillation counting; format: functional, cell-based; in short: as §3
[36] = tested on: Human immunodeficiency virus 1; test: Antiviral activity against HIV-1 SF-2 infected in human H9 cells assessed as appearance of tubular core viral particles at 10 uM by TEM assay (reference value: 6%); format: functional
[37] = tested on: Human immunodeficiency virus 1; test: Antiviral activity against reverse transcriptase and protease inhibitor-resistant HIV-1 isolate HI98-9 harboring reverse transcriptase M41L, M184V, T215Y and protease L10I, L24I, L63P, V77I, V82T/S mutant gene infected in human PBMC; format: functional, organism-based; conditions: Human immunodeficiency virus 1, isolate HI98-9; in short: as §1

NC(=O)C(N)O (stereo not given)
pEC50 [1]: 2.70 | pEC50 [2]: 5.34 | Activity (L1210): Non-toxic | pEC50 [3]: 4.80 | pEC50 [4]: 6.00 | Activity [5]: 33% | pEC50 [6]: 5.12 | Activity [7]: 11% | Activity (CCRF-CEM): Non-toxic | inhibition [8]: Active | Activity [9]: 10% | Activity [10]: 4% | pEC50 [11]: 4.48 | pEC50 [12]: 5.38 | Activity (PBMC [13]): inactive | pEC50 [14]: 5.07 | Activity (HeLa): Non-toxic | pEC50 [15]: 4.48 | pEC50 [16]: 4.70 | Activity [17]: 9% | Activity (H9): Non-toxic | inhibition [18]: Active | pEC50 (Human alphaherpesvirus 2): 2.70 | pEC50 (Human respirovirus 3): 2.70 | pEC50 [19]: 4.62 | Activity (FM3A): Non-toxic | inhibition [20]: Active | pEC50 [21]: 5.10 | Activity (PBMC [22]): Non-toxic | pEC50 (Vaccinia virus): 2.70 | pEC50 [23]: 4.62 | pEC50 [24]: 4.80 | inhibition [25]: Active | Activity [26]: 8% | pEC50 [27]: 4.82 | Activity [28]: 62% | pEC50 [29]: 4.85 | pEC50 [30]: 5.26 | Activity [31]: Non-toxic | Activity [32]: 19% | pEC50 [33]: 6.00 | inhibition [34]: Active | Activity (PBMC [35]): inactive | Activity [36]: 6% | pEC50 [37]: 4.47
